The results in this text go back to ChEMBL document CHEMBL1671697, “Lipophilic bisphosphonates are potent inhibitors of Plasmodium liver-stage growth” (Antimicrob Agents Chemother, 2010).

pIC50, pKi: −log10 of the molar value. Activity calls are given as the source filed them. The calls are words filed in the database; no cut-off is given here.

The test system of series [1] is Plasmodium berghei. The experiment in a line: Antimalarial activity against Plasmodium berghei NK65 infected in human HepG2 cells after 48 hrs by RT-PCR. Particulars: NK65, HepG2, 48 h. It is filed as functional, organism-based. The procedure, abridged:
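P. berghei NK65 sporozoites (10,000 per well) added to human HepG2 monolayers seeded the day before, in DMEM with 10% FBS, with compound diluted in PBS; 37°C, 5% CO2, 48 h. Medium and compound were renewed at 24 h. Parasite 18S rRNA copies were quantified by real-time PCR against a plasmid standard and expressed relative to untreated control. IC50 was obtained by nonlinear regression.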

Series [2] can be described thus: Cytotoxicity against human HepG2 cells after 22 hrs. It is filed as cell-based. Particulars: read-out: TC50. In short, it runs like this: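 HepG2 cells were seeded at 70% confluence the day before treatment, then exposed to a range of inhibitor concentrations for 22 h at 37°C, 5% CO2. CellTiter One reagent was then added for 2 h more, and OD495 was read. IC50 (TC50) was fit by nonlinear regression of percent viable cells against concentration.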

Series [3] relates to Plasmodium berghei. Put plainly: Antiplasmodial activity against Plasmodium berghei NK65 infected in 12 wk old C57BL/6 mouse assessed as prepatent period at 0.8 mg/kg, ip administered once daily via a regimen of day 2, 1 pre-infection, on the day of infection followed by day 1, 2 and 3 days postinfection […] by microscopic analysis. It is filed as functional. To be noted: route intraperitoneal.

Series [4] deals with Plasmodium falciparum. Put plainly: Antiplasmodial activity against chloroquine-sensitive Plasmodium falciparum 3D7 assessed as suppression of parasitemia by microscopic analysis.
Series [5] has as its system Plasmodium falciparum. The experiment in a line: Antiplasmodial activity against chloroquine-resistant Plasmodium falciparum W2mef assessed as suppression of parasitemia by microscopic analysis.
A short description of series [6]: Inhibition of Plasmodium vivax GGPPS.
A short description of series [7]: Inhibition of Plasmodium vivax FPPS.
Series [8] is described as follows: Partition coefficient, log P of the compound. It is filed as physicochemical. To be noted: octanol/water.
In series [9] the test system is Plasmodium berghei. The experiment in a line: Antiplasmodial activity against 3000 Plasmodium berghei NK65 liver stage sporozoites infected in 12 wk old C57BL/6 mouse assessed as delay in prepatent period at 0.8 mg/kg, ip administered once daily via a regimen of day 2, 1 pre-infection, on the day of infection followed by day 1 and 2 postinfection for 5 days by microscopic analysis. It is filed as functional. Particulars: route intraperitoneal. The procedure, abridged: (§1)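 Mice were given compound i.p. once daily from 2 days before to 2 days after sporozoite challenge (5 doses). Challenge was 3,000 infectious P. berghei sporozoites. Parasitemia was followed by blood smear until 3–5%, then mice were sacrificed. Complete protection means no blood-stage parasites in smears; observation lasted 28 days.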

Series [10] concerns Plasmodium berghei. The experiment in a line: Antiplasmodial activity against Plasmodium berghei NK65 infected in 14 wk old C57BL/6 mouse assessed as prepatent period at 5 mg/kg, ip administered once daily via a regimen of day 2, 1 pre-infection, on the day of infection followed by day 1 and 2 postinfection […] by microscopic analysis. Type of series: functional, organism-based. Set-up: dose 5 mg/kg.

Series [11] concerns Plasmodium berghei. The experiment in a line: Antiplasmodial activity against Plasmodium berghei NK65 infected in 12 wk old C57BL/6 mouse assessed as prepatent period at 5 mg/kg, ip administered once daily via a regimen of day 2, 1 pre-infection, on the day of infection followed by day 1 and 2 postinfection for 5 days by microscopic analysis. Type of series: functional. To be noted: route intraperitoneal.

Series [12] deals with Plasmodium berghei. The experiment in a line: Antiplasmodial activity against 3000 Plasmodium berghei NK65 liver stage sporozoites infected in 12 wk old C57BL/6 mouse assessed as delay in prepatent period at 5 mg/kg, ip administered once daily via a regimen of day 2, 1 pre-infection, on the day of infection followed by day 1 and 2 postinfection for 5 days by microscopic analysis. Type of series: functional. Particulars: route intraperitoneal. In short, it runs like this: as §1

The test system of series [13] is Plasmodium berghei. The experiment in a line: Antiplasmodial activity against Plasmodium berghei NK65 infected in 12 wk old C57BL/6 mouse assessed as prepatent period at 2 mg/kg, ip administered once daily via a regimen of day 2, 1 pre-infection, on the day of infection followed by day 1 and 2 postinfection for 5 days by microscopic analysis. It is filed as functional. To be noted: route intraperitoneal.

Series [14] deals with Plasmodium berghei. Put plainly: Antiplasmodial activity against 3000 Plasmodium berghei NK65 liver stage sporozoites infected in 12 wk old C57BL/6 mouse assessed as delay in prepatent period at 2 mg/kg, ip administered once daily via a regimen of day 2, 1 pre-infection, on the day of infection followed by day 1 and 2 postinfection for 5 days by microscopic analysis. It is filed as functional. To be noted: route intraperitoneal. The procedure, abridged:
as §1

On to `CCCCCCCCN(C)CC(P(=O)(O)O)P(=O)(O)O`, for which the pIC50 in series [1] is 5.06; in series [4], 6.19; in [5] it was 5.70; in series [6], 6.20; in series [7], 5.82. In series [2], the CC50 at 22 h is 1000 µM. The Activity in series [3] came out at 7 days; in series [9], 3 days. For the same compound, the pKi in [6] is 7.82; in series [7], 7.37. Besides, the logP in series [8] was -4.1.
Regarding `COC(=O)[C@H](CC(C)C)NC(=O)c1ccc(NC[C@@H](N)CS)cc1-c1cccc2ccccc12`, the pIC50 in series [1] is 4.52. In [10], the result was inactive. For the same compound, the Activity in series [11] amounted to 4 days; in series [12], 0 days.
Turning to `CCCCCCCCCCN(C)CC(P(=O)(O)O)P(=O)(O)O`, the pIC50 is 5.10 in series [1]; 6.35 in series [4]; 5.66 in series [5]; 6.15 in series [6]; 5.82 in series [7]. Further, the CC50 at 22 h in series [2] turned out to be 1000 µM. In addition, the Activity in series [13] came to 9 days; in series [14], 5 days. For the same compound, the pKi was 7.80 in [6] and 7.37 in series [7]. The logP in series [8] (read-out: logP) is -3.4.
`NCCC(O)(P(=O)(O)O)P(=O)(O)O` [PAMIDRONIC ACID] had a negative logarithm of the IC50 (pIC50) in series [1] of less than 3.70.
